Source: PMC10825549 (JID Innovations, 2023)

Tests used:
TYK2 = TYK2 (Homo sapiens, UniProt P29597); assay: Inhibition of catalytic domain activity, TYK2; assay type: biochemical
Summary of the method: (§1)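 Z′-LYTE biochemical kinase assay run by the vendor per manufacturer's protocol. Each kinase plate carried 0%/100% phosphorylation and 0%/100% inhibition controls. Development-reaction and compound-fluorescence interference controls at each compound concentration. n = 1 per kinase.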

CYP1A2 = CYP1A2 (Homo sapiens, UniProt P05177); assay: Cytochrome P450 phenotyping; assay type: in vitro ADME; conditions: recombinant human CYP1A2; with NADPH; 60 minutes; n = 1
Summary of the method: (§2)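 Recombinant human CYPs prepared at CYP1A2 200 nM, CYP2B6/2C8 250 nM, CYP2C9 100 nM, CYP2D6 50 nM. Test compound added as 2 μM DMSO dosing solution on ice. Plate prewarmed, then 8 mM NADPH solution or blank buffer added. Incubation 60 min (1A2, 2B6, 2C8) or 30 min (2C9, 2D6). Stopped with acetonitrile plus internal standard; supernatant by LC-MS/MS; n = 1.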

[1] = 28-day minipig repeat exposure study: toxicokinetics; assay type: in vivo; conditions: for concentration at 0 h / concentration at 0.5 h / concentration at 1 h / concentration at 2 h / concentration at 4 h / concentration at 8 h / concentration at 12 h / concentration at 24 h: both, plasma, topical; for concentration in the skin: terminal sacrifice (day 28)
Summary of the method: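 Topical solution applied to minipigs once daily for 28 days at 0, 40, 80 or 160 mg/day, left on skin 20–22 h, then wiped with moist towel. Jugular blood collected days 1 and 28, pre-dose and ~0.5, 1, 2, 4, 8, 12, 22 h after application, after IM acepromazine 0.2–0.4 mg/kg. Pigs nonfasted; K2 EDTA plasma; validated LC-MS/MS.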

[2] = Metabolic stability in liver microsomes; assay type: in vitro ADME; conditions: rat
Summary of the method: (§3)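 Test compound from 1 mM DMSO solution preincubated 5 min with dog, human, monkey, rat or minipig liver microsomes. NADPH (10 mM) then added. Reactions stopped at 0, 5, 15 and 30 min with 0.05% formic acid in acetonitrile containing loperamide internal standard. Supernatants analysed by LC-MS/MS; n = 1 per microsome species.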

HPK1 (MAP4K1) = HPK1 (MAP4K1) (Homo sapiens, UniProt Q92918); assay: IC50 for kinases of potential cross-over; assay type: biochemical
HPK1 (MAP4K1), sequence (Q92918 whole entry): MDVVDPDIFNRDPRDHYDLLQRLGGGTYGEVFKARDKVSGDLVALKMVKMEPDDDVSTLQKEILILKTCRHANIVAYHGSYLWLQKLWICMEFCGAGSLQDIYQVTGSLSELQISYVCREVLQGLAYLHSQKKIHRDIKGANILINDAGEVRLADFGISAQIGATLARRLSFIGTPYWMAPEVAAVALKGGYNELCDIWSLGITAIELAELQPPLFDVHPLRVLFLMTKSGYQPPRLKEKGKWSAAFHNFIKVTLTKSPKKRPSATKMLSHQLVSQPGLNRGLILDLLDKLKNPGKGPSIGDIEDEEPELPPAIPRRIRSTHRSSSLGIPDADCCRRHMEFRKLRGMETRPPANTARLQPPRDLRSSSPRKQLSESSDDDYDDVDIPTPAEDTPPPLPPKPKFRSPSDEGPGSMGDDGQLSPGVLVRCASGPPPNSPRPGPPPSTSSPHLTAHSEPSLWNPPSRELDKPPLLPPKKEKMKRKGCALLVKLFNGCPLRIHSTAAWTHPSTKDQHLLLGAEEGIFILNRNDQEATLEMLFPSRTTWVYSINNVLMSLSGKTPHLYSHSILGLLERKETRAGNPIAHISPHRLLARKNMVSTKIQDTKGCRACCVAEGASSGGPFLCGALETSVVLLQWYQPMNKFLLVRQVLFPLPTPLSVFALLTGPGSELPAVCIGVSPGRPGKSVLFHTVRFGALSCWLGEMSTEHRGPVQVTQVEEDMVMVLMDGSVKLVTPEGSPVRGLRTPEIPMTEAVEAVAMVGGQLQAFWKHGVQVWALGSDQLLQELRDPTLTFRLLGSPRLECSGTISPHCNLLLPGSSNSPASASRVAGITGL

CYP2C8 = CYP2C8 (Homo sapiens, UniProt P10632); assay: Cytochrome P450 phenotyping; assay type: in vitro ADME; conditions: recombinant human CYP2C8; with NADPH; 60 minutes; n = 1
CYP2C8, sequence (P10632 whole entry): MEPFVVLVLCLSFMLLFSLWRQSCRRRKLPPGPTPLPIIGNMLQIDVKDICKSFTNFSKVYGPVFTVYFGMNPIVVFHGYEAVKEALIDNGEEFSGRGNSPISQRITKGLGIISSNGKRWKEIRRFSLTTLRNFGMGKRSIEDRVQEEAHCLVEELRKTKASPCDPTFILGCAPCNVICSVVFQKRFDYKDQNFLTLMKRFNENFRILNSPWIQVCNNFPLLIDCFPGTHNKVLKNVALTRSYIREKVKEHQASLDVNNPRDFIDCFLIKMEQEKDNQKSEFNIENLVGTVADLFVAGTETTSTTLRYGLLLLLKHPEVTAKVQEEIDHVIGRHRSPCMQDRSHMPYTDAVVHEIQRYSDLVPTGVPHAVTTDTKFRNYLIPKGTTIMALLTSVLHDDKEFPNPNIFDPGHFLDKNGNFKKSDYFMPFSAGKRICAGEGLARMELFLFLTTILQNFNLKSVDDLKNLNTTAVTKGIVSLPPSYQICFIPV
Summary of the method: as §2

CYP2C19 = CYP2C19 (Homo sapiens, UniProt P33261); assay: Cytochrome P450 phenotyping; assay type: in vitro ADME; conditions: recombinant human CYP2C19; with NADPH; 60 minutes; n = 1
CYP2C19, sequence (P33261 whole entry): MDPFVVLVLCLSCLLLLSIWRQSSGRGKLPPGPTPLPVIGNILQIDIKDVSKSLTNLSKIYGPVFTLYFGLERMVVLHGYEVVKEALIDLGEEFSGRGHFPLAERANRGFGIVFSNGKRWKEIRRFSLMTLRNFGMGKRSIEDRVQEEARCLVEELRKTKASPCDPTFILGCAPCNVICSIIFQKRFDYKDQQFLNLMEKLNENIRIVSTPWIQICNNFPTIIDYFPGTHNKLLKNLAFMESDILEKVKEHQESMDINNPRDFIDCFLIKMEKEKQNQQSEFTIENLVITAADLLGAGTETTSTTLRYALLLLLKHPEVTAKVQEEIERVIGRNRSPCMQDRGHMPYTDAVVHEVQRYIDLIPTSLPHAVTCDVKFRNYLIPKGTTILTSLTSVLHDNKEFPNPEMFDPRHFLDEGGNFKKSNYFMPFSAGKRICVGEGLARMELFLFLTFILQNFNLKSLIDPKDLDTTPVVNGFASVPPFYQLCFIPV

[3] = Phase 2a study ATI-1777-AD-201: plasma pharmacokinetics; assay type: in vivo, human
Summary of the method: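 Participants with moderate/severe AD applied 2% topical solution twice daily for 4 weeks. Plasma test compound measured by sparse sampling, 8 samples per participant. Concentrations expressed relative to the Jak1/3 IC50.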

Aurora A = Aurora A (Homo sapiens, UniProt O14965); assay: IC50 for kinases of potential cross-over; assay type: biochemical
Aurora A, sequence (O14965 whole entry): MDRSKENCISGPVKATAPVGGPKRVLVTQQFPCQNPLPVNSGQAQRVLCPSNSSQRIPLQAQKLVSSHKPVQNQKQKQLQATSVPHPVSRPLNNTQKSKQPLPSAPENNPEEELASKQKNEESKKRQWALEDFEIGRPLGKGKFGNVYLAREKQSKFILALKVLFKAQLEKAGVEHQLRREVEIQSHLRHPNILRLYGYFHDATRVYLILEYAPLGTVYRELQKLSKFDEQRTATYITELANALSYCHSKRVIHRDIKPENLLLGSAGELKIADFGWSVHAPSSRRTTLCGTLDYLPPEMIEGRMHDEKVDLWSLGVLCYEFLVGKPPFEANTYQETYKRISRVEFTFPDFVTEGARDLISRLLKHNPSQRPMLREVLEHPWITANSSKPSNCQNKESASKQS

MKNK1/MNK1 = MKNK1/MNK1 (Homo sapiens, UniProt Q9BUB5); assay: IC50 for kinases of potential cross-over; assay type: biochemical
MKNK1/MNK1, sequence (Q9BUB5 whole entry, the tested form may be a part): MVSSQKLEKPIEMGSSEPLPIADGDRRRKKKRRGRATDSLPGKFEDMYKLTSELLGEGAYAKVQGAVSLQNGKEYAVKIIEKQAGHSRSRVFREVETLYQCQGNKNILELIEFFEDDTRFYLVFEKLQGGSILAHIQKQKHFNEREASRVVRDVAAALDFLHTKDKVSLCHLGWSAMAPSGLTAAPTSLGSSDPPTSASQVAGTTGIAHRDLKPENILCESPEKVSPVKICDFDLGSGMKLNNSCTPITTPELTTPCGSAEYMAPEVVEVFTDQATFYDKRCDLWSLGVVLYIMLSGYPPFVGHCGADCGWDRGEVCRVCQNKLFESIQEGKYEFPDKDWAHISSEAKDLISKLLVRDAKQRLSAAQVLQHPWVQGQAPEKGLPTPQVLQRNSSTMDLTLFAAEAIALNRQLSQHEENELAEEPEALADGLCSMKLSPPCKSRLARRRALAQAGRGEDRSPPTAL

Jak2 = Jak2 (Homo sapiens, UniProt O60674); assay: Inhibition of catalytic domain activity, Jak2; assay type: biochemical
Summary of the method: as §1

Jak1/3 = assay: Inhibition of IL-2-induced STAT phosphorylation in PBMCs; assay type: cell-based, human
Summary of the method: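 Ficoll-isolated human PBMCs, cryopreserved, thawed into RPMI/10% heat-inactivated FBS assay medium, 200,000 cells/well. Serially diluted test compound (final 20 μM to 2 × 10−6 μM) or 0.1% DMSO vehicle preincubated 1 h at 37 °C. Cytokine then added for 5–10 min, followed by 30 min shaking at 4 °C and lysis. Phospho-STAT5/STAT4 by MSD immunoassay, phospho-STAT1 by ELISA. IC50 reported as mean ± SD.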

BTK = BTK (Homo sapiens, UniProt Q06187); assay: IC50 for kinases of potential cross-over; assay type: biochemical
BTK, sequence (Q06187 whole entry): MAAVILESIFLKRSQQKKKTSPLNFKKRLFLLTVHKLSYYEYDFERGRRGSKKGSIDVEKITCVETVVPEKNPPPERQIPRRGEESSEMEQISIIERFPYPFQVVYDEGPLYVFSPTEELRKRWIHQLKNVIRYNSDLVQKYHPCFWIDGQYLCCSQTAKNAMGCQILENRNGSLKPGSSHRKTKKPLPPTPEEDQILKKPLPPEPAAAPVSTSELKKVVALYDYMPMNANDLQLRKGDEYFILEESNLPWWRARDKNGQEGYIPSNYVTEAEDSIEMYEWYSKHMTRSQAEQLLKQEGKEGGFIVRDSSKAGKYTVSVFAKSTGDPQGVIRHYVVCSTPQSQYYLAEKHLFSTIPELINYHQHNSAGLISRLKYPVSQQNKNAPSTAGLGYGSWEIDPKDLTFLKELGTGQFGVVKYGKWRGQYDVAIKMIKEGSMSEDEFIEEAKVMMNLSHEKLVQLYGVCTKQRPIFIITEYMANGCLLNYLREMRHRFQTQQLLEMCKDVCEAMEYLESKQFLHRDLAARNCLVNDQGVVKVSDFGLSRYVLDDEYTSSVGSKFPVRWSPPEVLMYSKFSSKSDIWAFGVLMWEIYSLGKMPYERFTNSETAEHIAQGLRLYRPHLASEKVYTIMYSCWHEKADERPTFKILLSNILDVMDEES

minipig = assay: 7-day minipig study: dermal tolerability; assay type: in vivo; conditions: 2% solution applied to the skin for 7 consecutive days
Summary of the method: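 Each minipig (1 male, 1 female) received topical test compound and matching placebo formulations once daily on designated skin areas. Animals were checked daily for clinical signs. Application sites were scored for dermal irritation by a modified Draize procedure.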

[4] = Metabolic stability in liver microsomes; assay type: in vitro ADME; conditions: dog
Summary of the method: as §3

KDR (VEGFR2) = KDR (VEGFR2) (Homo sapiens, UniProt P35968); assay: IC50 for kinases of potential cross-over; assay type: biochemical
KDR (VEGFR2), sequence (P35968 20-1356): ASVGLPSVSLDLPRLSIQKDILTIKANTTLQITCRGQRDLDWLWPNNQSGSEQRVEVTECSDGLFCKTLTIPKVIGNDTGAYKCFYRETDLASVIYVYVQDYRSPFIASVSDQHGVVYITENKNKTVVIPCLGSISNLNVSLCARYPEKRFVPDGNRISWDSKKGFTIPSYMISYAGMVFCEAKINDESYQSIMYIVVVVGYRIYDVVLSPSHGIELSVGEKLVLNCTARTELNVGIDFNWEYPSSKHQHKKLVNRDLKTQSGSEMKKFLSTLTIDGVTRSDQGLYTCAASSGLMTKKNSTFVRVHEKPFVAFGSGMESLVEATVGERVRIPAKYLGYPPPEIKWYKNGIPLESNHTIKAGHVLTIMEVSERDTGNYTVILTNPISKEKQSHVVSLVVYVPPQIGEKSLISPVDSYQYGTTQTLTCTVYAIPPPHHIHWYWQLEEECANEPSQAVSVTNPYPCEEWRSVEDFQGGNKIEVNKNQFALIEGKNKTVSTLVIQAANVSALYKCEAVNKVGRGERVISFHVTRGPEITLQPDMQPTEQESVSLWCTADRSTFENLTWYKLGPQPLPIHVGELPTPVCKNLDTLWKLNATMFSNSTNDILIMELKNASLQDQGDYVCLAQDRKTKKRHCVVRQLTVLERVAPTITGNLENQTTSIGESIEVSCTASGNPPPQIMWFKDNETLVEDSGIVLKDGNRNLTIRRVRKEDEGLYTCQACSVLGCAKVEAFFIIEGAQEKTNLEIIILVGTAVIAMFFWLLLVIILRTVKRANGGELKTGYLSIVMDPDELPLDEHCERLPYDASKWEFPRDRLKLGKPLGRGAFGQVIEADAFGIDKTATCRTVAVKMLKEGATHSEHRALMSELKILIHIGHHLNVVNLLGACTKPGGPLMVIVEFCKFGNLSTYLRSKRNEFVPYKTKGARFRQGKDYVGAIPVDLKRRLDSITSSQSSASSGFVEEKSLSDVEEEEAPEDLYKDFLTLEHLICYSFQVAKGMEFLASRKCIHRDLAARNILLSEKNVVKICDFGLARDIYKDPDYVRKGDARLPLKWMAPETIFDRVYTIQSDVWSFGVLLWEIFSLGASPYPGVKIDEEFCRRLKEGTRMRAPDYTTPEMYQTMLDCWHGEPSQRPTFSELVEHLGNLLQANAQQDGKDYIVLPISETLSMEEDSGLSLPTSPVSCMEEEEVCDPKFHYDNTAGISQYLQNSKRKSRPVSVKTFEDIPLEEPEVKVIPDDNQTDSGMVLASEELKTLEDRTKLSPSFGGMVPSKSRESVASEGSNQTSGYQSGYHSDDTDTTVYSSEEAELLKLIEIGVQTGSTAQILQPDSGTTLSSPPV

TYK2, sequence (P29597 897-1176 limits assumed): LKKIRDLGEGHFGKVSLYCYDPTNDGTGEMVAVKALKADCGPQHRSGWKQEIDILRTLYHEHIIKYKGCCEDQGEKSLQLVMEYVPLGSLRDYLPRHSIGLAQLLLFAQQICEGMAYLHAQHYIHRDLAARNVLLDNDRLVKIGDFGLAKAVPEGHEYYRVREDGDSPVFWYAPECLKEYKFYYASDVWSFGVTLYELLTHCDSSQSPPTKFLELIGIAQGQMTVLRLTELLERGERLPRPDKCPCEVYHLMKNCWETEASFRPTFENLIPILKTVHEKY

Question: For `CCOC(=O)c1cnc2[nH]ccc2c1N[C@@H]1CCCN(C(=O)CC#N)C1` [ATI-1777, ethyl (R)-4-((1-(2-cyanoacetyl)piperidin-3-yl)amino)-1H-pyrrolo[2,3-b]pyridine-5-carboxylate], which IC50 (TYK2) is on record?
Answer: 19 nM

Question: What about the “Percentage Remaining” value (CYP1A2) of the same compound?
Answer: 55.7%

Question: And the quantifiable plasma concentrations ([1]; 160 mg group, day 28, all pigs)?
Answer: < 6.26 ng/mL

Question: And the “plasma concentrations when quantifiable” value ([1]; 40 and 80 mg/day, days 1 and 28, nonquantifiable in most pigs)?
Answer: ≤ 4.94 ng/mL

Question: What about the concentration at 0 h ([1]; 40 mg/day) of the same compound?
Answer: 0.34 ng/mL

Question: And the concentration at 0.5 h ([1]; 40 mg/day)?
Answer: 0.143 ng/mL

Question: And the concentration at 1 h ([1]; 40 mg/day)?
Answer: 0.0685 ng/mL

Question: What about the concentration at 2 h ([1]; 40 mg/day) of the same compound?
Answer: 0.108 ng/mL

Question: What about the concentration at 4 h ([1]; 40 mg/day) of the same compound?
Answer: 0.121 ng/mL

Question: And the concentration at 8 h ([1]; 40 mg/day)?
Answer: 0 ng/mL

Question: And the concentration at 12 h ([1]; 40 mg/day)?
Answer: 0 ng/mL

Question: And the concentration at 24 h ([1]; 40 mg/day)?
Answer: 0 ng/mL

Question: And the concentration at 0 h ([1]; 80 mg/day)?
Answer: 0.118 ng/mL

Question: What about the concentration at 0.5 h ([1]; 80 mg/day) of the same compound?
Answer: 0.647 ng/mL

Question: What about the concentration at 1 h ([1]; 80 mg/day) of the same compound?
Answer: 0.0995 ng/mL

Question: What about the concentration at 2 h ([1]; 80 mg/day) of the same compound?
Answer: 0.197 ng/mL

Question: And the concentration at 4 h ([1]; 80 mg/day)?
Answer: 0.193 ng/mL

Question: What about the concentration at 8 h ([1]; 80 mg/day) of the same compound?
Answer: 0.173 ng/mL

Question: And the concentration at 12 h ([1]; 80 mg/day)?
Answer: 0.823 ng/mL

Question: And the concentration at 24 h ([1]; 80 mg/day)?
Answer: 0 ng/mL

Question: What about the concentration at 0 h ([1]; 160 mg/day) of the same compound?
Answer: 1.82 ng/mL

Question: And the concentration at 0.5 h ([1]; 160 mg/day)?
Answer: 0.479 ng/mL

Question: And the concentration at 1 h ([1]; 160 mg/day)?
Answer: 1.14 ng/mL

Question: What about the concentration at 2 h ([1]; 160 mg/day) of the same compound?
Answer: 1.12 ng/mL

Question: What about the concentration at 4 h ([1]; 160 mg/day) of the same compound?
Answer: 0.755 ng/mL

Question: What about the concentration at 8 h ([1]; 160 mg/day) of the same compound?
Answer: 0.684 ng/mL

Question: And the concentration at 12 h ([1]; 160 mg/day)?
Answer: 1.02 ng/mL

Question: What about the concentration at 24 h ([1]; 160 mg/day) of the same compound?
Answer: 0.0569 ng/mL

Question: And the “concentration in the skin” value ([1]; females)?
Answer: ≥ 1960 ng/g

Question: What about the “concentration in the skin” value ([1]; males) of the same compound?
Answer: ≥ 4280 ng/g

Question: What about the CLint scaled [2] of the same compound?
Answer: 370 mL/min/kg

Question: What about the microsomal CLint [2] of the same compound?
Answer: 52 µL/min/mg

Question: And the half-life ([2]; T1/2, Study 1, n = 1)?
Answer: 6.7 min

Question: What about the half-life ([2]; T1/2, Study 2, n = 1) of the same compound?
Answer: 27 min

Question: And the IC50 (HPK1 (MAP4K1))?
Answer: 285 nM

Question: What about the “Fold Selectivity” value (HPK1 (MAP4K1); HPK1 (MAP4K1) vs Jak1 (= 1)) of the same compound?
Answer: 190 fold

Question: And the “Percentage Remaining” value (CYP2C8)?
Answer: 41.2%

Question: What about the “Percentage Remaining” value (CYP2C19) of the same compound?
Answer: 75.5%

Question: And the “all plasma concentrations relative to IC50 for Jak1/3” value ([3]; IC50 45 ng/ml)?
Answer: less than half of the IC50

Question: What about the “plasma concentrations relative to inhibitory concentrations for Jak1/2” value ([3]; all plasma concentrations) of the same compound?
Answer: below IC10

Question: What about the “mean plasma concentration as percentage of the IC50 for Jak1/3” value ([3]; each timepoint, IC50 45 ng/ml) of the same compound?
Answer: < 5%

Question: And the “participants with samples with concentrations >10% of the IC50 for Jak1/3” value ([3]; in vivo)?
Answer: Three

Question: And the IC50 (Aurora A)?
Answer: 641 nM

Question: And the “Fold Selectivity” value (Aurora A; Aurora A vs Jak1 (= 1))?
Answer: 427 fold

Question: And the IC50 (MKNK1/MNK1)?
Answer: 584 nM

Question: What about the “Fold Selectivity” value (MKNK1/MNK1; MKNK1/MNK1 vs Jak1 (= 1)) of the same compound?
Answer: 389 fold

Question: And the IC50 (Jak2)?
Answer: 7.1 nM

Question: And the IC50 (Jak1/3; Homo sapiens, PBMC, read-out: IC50 Mean ± SD)?
Answer: 19 ± 6 nM

Question: And the “Fold Jak1/3” value (Jak1/3; IL-2, Jak1/3 (reference))?
Answer: 1.0 fold

Question: And the IC50 (BTK)?
Answer: 210 nM

Question: And the “Fold Selectivity” value (BTK; BTK vs Jak1 (= 1))?
Answer: 140 fold

Question: What about the “clinical observations and clinical pathology parameters” value (minipig) of the same compound?
Answer: no adverse clinical observations or changes in clinical pathology parameters

Question: And the CLint scaled [4]?
Answer: 198 mL/min/kg

Question: What about the microsomal CLint [4] of the same compound?
Answer: 46 µL/min/mg

Question: What about the half-life ([4]; T1/2, Study 1, n = 1) of the same compound?
Answer: 17.4 min

Question: And the half-life ([4]; T1/2, Study 2, n = 1)?
Answer: 30 min

Question: And the IC50 (KDR (VEGFR2))?
Answer: 127 nM

Question: What about the “Fold Selectivity” value (KDR (VEGFR2); KDR (VEGFR2) vs Jak1 (= 1)) of the same compound?
Answer: 85 fold
